B1: Osa-1-4 twister ribozyme (parent)
chain: CCGCCUAACACUGCCAAUGCCGGUCCCAAGCCCGGAUAAAAGUGGAGGGGGCGG

In this data set the parent is B1. The experiment in a line: self-cleavage, relative activity (ratio to wild type); higher = more cleavage; co-transcriptional. The method, boiled down:
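The 48 positions downstream of the cleavage site in a 54-nucleotide Oryza sativa twister ribozyme template were synthesised at 97 % wild-type base and 1 % of each other base. The template was transcribed in vitro at 37 °C for 2 h, with self-cleavage allowed during transcription. Reads with or without upstream sequence after deep sequencing marked cleavage status, and relative activity is fraction cleaved normalised to wild type.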
As to C27U U43G, the self-cleavage came out at 0.08.
C27U U43A: the self-cleavage is 0.11.
For C27U U43C the value was 0.1; for A28G C21G, 0.06; for A28G C21U, 0.23.
For A28G C21A the value was 0.07; for A28C C25U, 0.91.
As for A28C C25G, the figure is 0.09; as for A28C C25A, 0.09; as for A28C G13A, 0.11.
Consider A28C G13C, for which the self-cleavage was determined as 0.02.
As for A28C G13U, the figure is 0.03; as for A28C G45C, 0.03.
As for A28C G45A, the figure is 0.13; as for A28C G45U, 0.08.
For A28C C32G the value was 0.1.
Turning to A28C C32U, the self-cleavage was 0.11.
For A28C C32A the value was 0.08; for C27U G22C, 0.03; for C27U G22A, 0.12.
On to C27U G22U, for which the self-cleavage was determined as 0.06.
Consider A28G G45U, for which the self-cleavage came out at 0.05.
As for A28G G45C, the figure is 0.04.
As for A28G G45A, the figure is 0.05; as for C27G U24A, 0.03.
As to C27G U24G, the self-cleavage amounted to 0.02.
For C27G U24C the value was 0.04.
For the variant A28C G42A, the self-cleavage was found to be 0.43.
For A28C G42U, the self-cleavage was 0.08.
Turning to A28C G42C, the self-cleavage amounted to 0.12.
Turning to A28C G44A, the self-cleavage worked out at 0.95.
In the case of A28C G44U, the self-cleavage came out at 0.75.
As for A28C G44C, the self-cleavage came out at 0.95.
As for A28C A39U, the figure is 1.
Turning to A28C A39G, the self-cleavage was determined as 0.99.
As for A28C A39C, the figure is 0.93; as for A28C C21A, 0.53.
As for A28C C21G, the figure is 0.09; as for A28C C21U, 1.
For A28G C20A the value was 0.37.
As to A28G C20G, the self-cleavage is 0.08.
In the case of A28G C20U, the self-cleavage was 0.31.
For C27U G30A the value was 0.02; for C27U G30U, 0.05; for C27U G30C, 0.02.
As for A28G G22A, the figure is 0.14; as for A28G G22U, 0.1.
Regarding A28G G22C, the self-cleavage was found to be 0.06.
For A28C C9A the value was 0.42; for A28C C9U, 0.8.
As for A28C C9G, the figure is 0.67; as for C27G U18G, 0.17; as for C27G U18A, 0.09.
For C27G U18C, the self-cleavage was determined as 0.09.
For A28C G54A the value was 0.91.
In the case of A28C G54C, the self-cleavage amounted to 0.86.
As for A28C G54U, the figure is 0.95.
With C27G U12G, the self-cleavage came out at 0.06.
As for C27G U12C, the figure is 0.05; as for C27G U12A, 0.05.
For A28G A40G the value was 0.14; for A28G A40U, 0.09; for A28G A40C, 0.05.
With A28C U24A, the self-cleavage came out at 0.14.
As for A28C U24C, the figure is 0.18.
For A28C U24G the value was 0.05.
As for A28C C26G, the figure is 0.09; as for A28C C26A, 0.05; as for A28C C26U, 0.78.
In the case of A28G G30U, the self-cleavage amounted to 0.05.
As for A28G G30A, the figure is 0.05; as for A28G G30C, 0.04.
As to A28C A46C, the self-cleavage is 0.06.
For A28C A46U the value was 0.07; for A28C A46G, 0.07; for A28G A36G, 0.45.
For A28G A36U the value was 0.36.
Regarding A28G A36C, the self-cleavage came to 0.09.
As for A28G C15U, the self-cleavage was 0.08.
In the case of A28G C15A, the self-cleavage turned out to be 0.08.
A28G C15G: the self-cleavage worked out at 0.23.
For C27U G13A the value was 0.04; for C27U G13C, 0.01.
As to C27U G13U, the self-cleavage worked out at 0.01.
With C27U G42A, the self-cleavage is 0.08.
As to C27U G42C, the self-cleavage is 0.07.
Regarding C27U G42U, the self-cleavage was determined as 0.03.
For C27U G49A the value was 0.05.
Consider C27U G49U, for which the self-cleavage stood at 0.04.
As for C27U G49C, the self-cleavage worked out at 0.04.
For C27U C32G the value was 0.05.
For C27U C32U the value was 0.06; for C27U C32A, 0.04; for C27U C9A, 0.02.
As for C27U C9U, the self-cleavage stood at 0.1.
For the variant C27U C9G, the self-cleavage was 0.09.
In the case of A28G C25A, the self-cleavage came to 0.04.
Regarding A28G C25G, the self-cleavage is 0.09.
With A28G C25U, the self-cleavage came to 0.11.
As to C27U G53U, the self-cleavage amounted to 0.08.
For C27U G53A the value was 0.12; for C27U G53C, 0.05; for C27U G51C, 0.04.
As for C27U G51U, the figure is 0.07; as for C27U G51A, 0.11; as for C27U G54A, 0.14.
For C27U G54C the value was 0.12; for C27U G54U, 0.31; for A28G G34U, 0.1.
Turning to A28G G34A, the self-cleavage was determined as 0.21.
As for A28G G34C, the figure is 0.08; as for A28C G49C, 0.07; as for A28C G49U, 0.13.
As to A28C G49A, the self-cleavage came to 0.16.
For A28C A7G, the self-cleavage was 0.2.
Consider A28C A7U, for which the self-cleavage was found to be 0.07.
For A28C A7C the value was 0.06; for A28C U12A, 0.89; for A28C U12G, 0.15.
Consider A28C U12C, for which the self-cleavage was determined as 0.34.
For A28C C20A the value was 0.94; for A28C C20G, 0.31; for A28C C20U, 1.01.
For A28G C11A the value was 0.09; for A28G C11U, 0.16.
As for A28G C11G, the figure is 0.06; as for C27U G47A, 0.88.
With C27U G47C, the self-cleavage was 0.42.
For C27U G47U the value was 0.11.
With A28C A38U, the self-cleavage came out at 0.97.
A28C A38C: the self-cleavage came to 0.98.
Turning to A28C A38G, the self-cleavage worked out at 1.01.
For A28G G23C the value was 0.04; for A28G G23A, 0.13; for A28G G23U, 0.05.
For A28C U18G the value was 1.01.
For the variant A28C U18A, the self-cleavage is 0.96.
As for A28C U18C, the figure is 0.72.
Take A28G A8U: the self-cleavage was 0.07.
As for A28G A8C, the figure is 0.05; as for A28G A8G, 0.19.
As to A28C G53C, the self-cleavage was determined as 0.08.
As for A28C G53U, the figure is 0.23; as for A28C G53A, 0.78.
For A28C G50U the value was 0.98; for A28C G50A, 0.81.
For the variant A28C G50C, the self-cleavage was 1.
For A28G A38C the value was 0.21; for A28G A38G, 0.22.
As for A28G A38U, the figure is 0.23.
On to A28C C31A, for which the self-cleavage came to 0.04.
As for A28C C31G, the figure is 0.09; as for A28C C31U, 0.84; as for C27U U37C, 0.32.
As for C27U U37A, the figure is 0.16.
C27U U37G: the self-cleavage came to 0.37.
For A28C A29G, the self-cleavage turned out to be 0.16.
For A28C A29U the value was 0.09; for A28C A29C, 0.05.
With A28G G13A, the self-cleavage was 0.05.
As for A28G G13C, the figure is 0.03.
As to A28G G13U, the self-cleavage is 0.01.
Regarding A28G A39C, the self-cleavage was found to be 0.11.
As for A28G A39G, the figure is 0.17.
As for A28G A39U, the self-cleavage came to 0.16.
As for A28C U37G, the figure is 0.98; as for A28C U37A, 0.74.
